For experiment [1], the system named is Mycobacterium tuberculosis variant bovis BCG. Description: Antimycobacterial activity against Mycobacterium bovis BCG ATCC 35734 after 5 days by broth dilution method. In kind it is functional. The settings on record: ATCC 35734, 120 h. Background: Dilution methods test growth across graded concentrations, often in twofold steps.
Experiment [2] has the same test system. Description: Bactericidal activity against Mycobacterium bovis BCG ATCC 35734 assessed as 1000 fold reduction in CFU after 5 days. The experiment is classed as functional. The settings on record: ATCC 35734, 120 h, read-out: MBC99.9. The method, boiled down:
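BCG ran 5 days at 37°C, 110 rpm; H37Rv ran 7 days at 37°C, 80 rpm. CFU counted on 7H10 agar. MBC99.9 is the 1000-fold CFU reduction versus inoculum at time zero. Average of 2 or more determinations.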

The test system is the same in experiment [3]. Description: Antimycobacterial activity against Mycobacterium bovis BCG ATCC 35734 after 5 days in absence of glycerol by broth dilution method. In kind it is functional. The settings on record: ATCC 35734, 120 h.
Experiment [4] has the same test system. Description: Antimycobacterial activity against Mycobacterium bovis BCG ATCC 35734 after 5 days in presence of 10% FBS by broth dilution method. The settings on record: ATCC 35734, 120 h. In kind it is functional.
For experiment [5] the test system is unchanged. Description: Bactericidal activity against Mycobacterium bovis BCG ATCC 35734 at 4 times MIC90 measured at 48 hrs by time kill assay relative to control. In kind it is functional, organism-based. The procedure, abridged:
(§1)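 Samples taken at 6, 12, 24 and 48 h, diluted and plated on 7H10 agar for CFU. Three independent biological replicates.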

Experiment [6] shares this test system. Description: Bactericidal activity against Mycobacterium bovis BCG ATCC 35734 at 4 times MIC90 measured up to 48 hrs by time kill assay relative to control. In kind it is functional. The procedure, abridged: as §1
The test system of experiment [7] is Cell membrane. Description: Disruption of cell membrane potential in Mycobacterium bovis BCG ATCC 35734 at 0.08 uM after 20 mins to 5 days by DiOC2 dye-based fluorescence assay. As to conditions: Mycobacterium tuberculosis variant bovis BCG. The method, boiled down: (§2)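 Controls were rifampicin 0.08 μM (negative) and CCCP 100 μM (positive). Membrane potential tracked by DiOC2 red/green fluorescence ratio over minutes–hours and days 1–5, versus drug-free cultures. 2–3 independent biological replicates.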

Experiment [8] concerns Cell membrane. Description: Disruption of cell membrane potential in Mycobacterium bovis BCG ATCC 35734 at 100 uM after 20 mins to 5 days by DiOC2 dye-based fluorescence assay. The settings on record: Mycobacterium tuberculosis variant bovis BCG. The procedure, abridged: as §2
For experiment [9], the system named is Cell membrane. Description: Induction of cell membrane permeabilization in Mycobacterium bovis BCG ATCC 35734 at 4 times MIC90 after 12 hrs by SYTO9/propidium iodide staining-based fluorescence assay. As to conditions: Mycobacterium tuberculosis variant bovis BCG. The method, boiled down: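 At each time point cells were washed into 0.9% NaCl at OD600 = 0.5 and stained with SYTO 9 and PI for 15 min at 37°C in the dark. Green (488/530 nm) and red (488/630 nm) fluorescence read. G/R ratio scaled between drug-free (0%) and 5% SDS (100%). Three biological replicates.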

For experiment [10], the system named is Cell membrane. Description: Disruption of cell membrane potential in Mycobacterium bovis BCG ATCC 35734 at 4 times MIC90 after 4 hrs by DiOC2 dye-based fluorescence assay. As to conditions: Mycobacterium tuberculosis variant bovis BCG. The procedure, abridged: as §2
The test system of experiment [11] is Cell membrane. Description: Disruption of cell membrane potential in Mycobacterium bovis BCG ATCC 35734 at 4 times MIC90 after 3 days by DiOC2 dye-based fluorescence assay. As to conditions: Mycobacterium tuberculosis variant bovis BCG. The procedure, abridged: as §2

The source of these data is ChEMBL document CHEMBL4145615, “Indolyl Azaspiroketal Mannich Bases Are Potent Antimycobacterial Agents with Selective Membrane Permeabilizing Effects and in Vivo Activity” (J Med Chem, 2018).

Values after ≈ are worked out from the molar mass of the structure shown. Active and inactive are the calls of the source. No cut-off for these calls is given here.

A word on the MIC50: it is an inhibitory concentration at the 50% level, which refers to growth in some studies and to a panel of isolates in others. One may read the MIC90 as the lowest concentration that inhibits either 90% of growth or 90% of the strains tested, depending on the study.

For the molecule `CCCCCCCCn1cc(CN2CCC3(CC2)OCCO3)c2ccc(OC)cc21`, the MIC50 in experiment [1] amounted to 2 µM (≈ 0.829 µg/mL); in [3] it was 1.6 µM (≈ 0.663 µg/mL); in [4], 1.1 µM. The MIC90 in experiment [1] amounted to 4 µM (≈ 1.66 µg/mL). For the same molecule, in experiment [2], the MBC was in the range of 3 to 6 µM (≈ 1.24 to 2.49 µg/mL). Moreover, the outcome in [5] was inactive.

Regarding `NNC(=O)c1ccncc1` [ISONIAZID], in experiment [6], the “fold change (FC)” value is over 100.

On to `CO[C@H]1/C=C/O[C@@]2(C)Oc3c(C)c(O)c4c(O)c(c(/C=N/N5CCN(C)CC5)c(O)c4c3C2=O)NC(=O)/C(C)=C\C=C\[C@H](C)[C@H](O)[C@@H](C)[C@@H](O)[C@@H](C)[C@H](OC(C)=O)[C@@H]1C`, for which the result in the experiment with Cell membrane [7] was inactive.

Regarding `CCCCCCCCn1cc(CN2CCC3(CC2)OCCCO3)c2ccc(OC)cc21`, the MIC50 in [1] amounted to 0.3 µM (≈ 0.129 µg/mL); in experiment [3], 0.35 µM (≈ 0.15 µg/mL); in experiment [4] it was 0.33 µM. For the same molecule, the MIC90 in [1] stood at 0.8 µM (≈ 0.343 µg/mL). Also, the MBC in experiment [2] lay within 0.8 to 1.6 µM (≈ 0.343 to 0.686 µg/mL). In addition, the “fold change (FC)” value in [6] is recorded as over 100.

For `N#CC(C#N)=NNc1cccc(Cl)c1`, the outcome in the experiment with Cell membrane [8] was Active.

On to `CCCCCCCCn1cc(CN2CCC3(CC2)OCCCS3)c2ccc(OC)cc21`, for which the MIC50 was determined as 0.4 µM (≈ 0.178 µg/mL) in experiment [1], 0.41 µM (≈ 0.182 µg/mL) in experiment [3] and 0.6 µM in experiment [4]. The molecule further had an MIC90 in [1] of 0.8 µM (≈ 0.356 µg/mL). The MBC in experiment [2] lay within 0.4 to 1.6 µM (≈ 0.178 to 0.711 µg/mL). Also, the result with Cell membrane [9] was Active. The “fold change (FC)” value in experiment [6] is given as over 100.

In the case of `CCCCCCCCn1cc(CN2CCCCCC2)c2c(F)cccc21`, the result with Cell membrane [10] was inactive. Besides, the outcome with Cell membrane [11] was Active.
